In ChEMBL document CHEMBL1122702, “Radiohalogen-labeled imaging agents. 3. Compounds for measurement of brain blood flow by emission tomography” (J Med Chem, 1984):

What was measured:
Format in all cases: ADME, organism-based
Rattus norvegicus [1] = species on record: Rattus norvegicus; assay: The uptake of the 131 I-labeled compound at 30 min was evaluated in rat blood as Percent of injected dose per gram in the organ; details: in vivo, 0.5 h
Method in brief: (§1)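 Male Sprague-Dawley rats (200–300 g, free access to food and water), lightly ether-anesthetized and restrained, received a 0.2 mL saline tail-vein bolus of 10–20 μCi 131I-labeled compound. They were decapitated at the stated time, and organs were excised, weighed and gamma-counted. Percent injected dose was determined against a calibrated external standard made by serial dilution of the injectate. n = 1–4 rats.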

Rattus norvegicus [2] = species on record: Rattus norvegicus; assay: The uptake of the 131 I-labeled compound at 30 min was evaluated in rat brain as Percent of injected dose in the total organ; details: in vivo, 0.5 h; method in brief: as §1
Rattus norvegicus [3] = species on record: Rattus norvegicus; assay: The uptake of the 131 I-labeled compound at 30 min was evaluated in rat brain as Percent of injected dose per gram in the organ; details: in vivo, 0.5 h; method in brief: as §1
Rattus norvegicus [4] = species on record: Rattus norvegicus; assay: The uptake of the 131 I-labeled compound at 30 min was evaluated in rat heart as Percent of injected dose in the total organ; details: in vivo, 0.5 h; method in brief: as §1
Rattus norvegicus [5] = species on record: Rattus norvegicus; assay: The uptake of the 131 I-labeled compound at 30 min was evaluated in rat heart as Percent of injected dose per gram in the organ; details: in vivo, 0.5 h; method in brief: as §1
Rattus norvegicus [6] = species on record: Rattus norvegicus; assay: The uptake of the 131 I-labeled compound at 30 min was evaluated in rat kidney as Percent of injected dose in the total organ; details: in vivo, 0.5 h; method in brief: as §1
Rattus norvegicus [7] = species on record: Rattus norvegicus; assay: The uptake of the 131 I-labeled compound at 30 min was evaluated in rat kidney as Percent of injected dose per gram in the organ; details: in vivo, 0.5 h; method in brief: as §1
Rattus norvegicus [8] = species on record: Rattus norvegicus; assay: The uptake of the 131 I-labeled compound at 30 min was evaluated in rat liver as Percent of injected dose in the total organ; details: in vivo, 0.5 h; method in brief: as §1
Rattus norvegicus [9] = species on record: Rattus norvegicus; assay: The uptake of the 131 I-labeled compound at 30 min was evaluated in rat liver as Percent of injected dose per gram in the organ; details: in vivo, 0.5 h; method in brief: as §1
Rattus norvegicus [10] = species on record: Rattus norvegicus; assay: The uptake of the 131 I-labeled compound at 30 min was evaluated in rat lung as Percent of injected dose per gram in the organ; details: in vivo, 0.5 h; method in brief: as §1
Rattus norvegicus [11] = species on record: Rattus norvegicus; assay: The uptake of the 131 I-labeled compound at 5 min was evaluated in rat blood as Percent of injected dose per gram in the organ; details: in vivo; method in brief: as §1
Rattus norvegicus [12] = species on record: Rattus norvegicus; assay: The uptake of the 131 I-labeled compound at 5 min was evaluated in rat brain as Percent of injected dose in the total organ; details: in vivo; method in brief: as §1
Rattus norvegicus [13] = species on record: Rattus norvegicus; assay: The uptake of the 131 I-labeled compound at 5 min was evaluated in rat brain as Percent of injected dose per gram in the organ; details: in vivo; method in brief: as §1
Rattus norvegicus [14] = species on record: Rattus norvegicus; assay: The uptake of the 131 I-labeled compound at 5 min was evaluated in rat heart as Percent of injected dose in the total organ; details: in vivo; method in brief: as §1
Rattus norvegicus [15] = species on record: Rattus norvegicus; assay: The uptake of the 131 I-labeled compound at 5 min was evaluated in rat kidney as Percent of injected dose in the total organ; details: in vivo; method in brief: as §1
Rattus norvegicus [16] = species on record: Rattus norvegicus; assay: The uptake of the 131 I-labeled compound at 5 min was evaluated in rat kidney as Percent of injected dose per gram in the organ; details: in vivo; method in brief: as §1
Rattus norvegicus [17] = species on record: Rattus norvegicus; assay: The uptake of the 131 I-labeled compound at 5 min was evaluated in rat liver as Percent of injected dose in the total organ; details: in vivo; method in brief: as §1
Rattus norvegicus [18] = species on record: Rattus norvegicus; assay: The uptake of the 131 I-labeled compound at 5 min was evaluated in rat liver as Percent of injected dose per gram in the organ; details: in vivo; method in brief: as §1
Rattus norvegicus [19] = species on record: Rattus norvegicus; assay: The uptake of the 131 I-labeled compound at 5 min was evaluated in rat lung as Percent of injected dose per gram in the organ; details: in vivo; method in brief: as §1
Rattus norvegicus [20] = species on record: Rattus norvegicus; assay: Ratio of distribution of the [131I]-labeled compound at 30 min in rat brain over uptake in blood; details: 0.5 h
Method in brief: (§2)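 Male Sprague-Dawley rats (200–300 g, fed ad libitum), ether-anesthetized, got a tail-vein bolus of 0.2 mL saline containing 10–20 μCi 131I compound and were decapitated at the stated time. Organs were weighed and gamma-counted against a serially diluted external standard. Organ/blood ratio was calculated from % dose per gram of organ. Animal numbers per time point were 1–4.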

Rattus norvegicus [21] = species on record: Rattus norvegicus; assay: Ratio of distribution of the [131I]-labeled compound at 30 min in rat heart over uptake in blood; details: other tissue, 0.5 h; method in brief: as §2
Rattus norvegicus [22] = species on record: Rattus norvegicus; assay: Ratio of distribution of the [131I]-labeled compound at 30 min in rat kidney over uptake in blood; details: other tissue, 0.5 h; method in brief: as §2
Rattus norvegicus [23] = species on record: Rattus norvegicus; assay: Ratio of distribution of the [131I]-labeled compound at 30 min in rat liver over uptake in blood; details: other tissue, 0.5 h; method in brief: as §2
Rattus norvegicus [24] = species on record: Rattus norvegicus; assay: Ratio of distribution of the [131I]-labeled compound at 30 min in rat lung over uptake in blood; details: other tissue, 0.5 h; method in brief: as §2
Rattus norvegicus [25] = species on record: Rattus norvegicus; assay: Ratio of distribution of the [131I]-labeled compound at 5 min in rat brain over uptake in blood; method in brief: as §2
Rattus norvegicus [26] = species on record: Rattus norvegicus; assay: Ratio of distribution of the [131I]-labeled compound at 5 min in rat heart over uptake in blood; details: other tissue; method in brief: as §2
Rattus norvegicus [27] = species on record: Rattus norvegicus; assay: Ratio of distribution of the [131I]-labeled compound at 5 min in rat kidney over uptake in blood; details: other tissue; method in brief: as §2
Rattus norvegicus [28] = species on record: Rattus norvegicus; assay: Ratio of distribution of the [131I]-labeled compound at 5 min in rat liver over uptake in blood; details: other tissue; method in brief: as §2
Rattus norvegicus [29] = species on record: Rattus norvegicus; assay: Ratio of distribution of the [131I]-labeled compound at 5 min in rat lung over uptake in blood; details: other tissue; method in brief: as §2
Rattus norvegicus [30] = species on record: Rattus norvegicus; assay: The uptake of the 131 I-labeled compound at 5 min was evaluated in rat heart as Percent of injected dose per gram in the organ; details: in vivo; method in brief: as §1

Row | Structure (SMILES) | Dose (Rattus norvegicus [1]) | Dose (Rattus norvegicus [2]) | Dose (Rattus norvegicus [3]) | Dose (Rattus norvegicus [4]) | Dose (Rattus norvegicus [5]) | Dose (Rattus norvegicus [6]) | Dose (Rattus norvegicus [7]) | Dose (Rattus norvegicus [8]) | Dose (Rattus norvegicus [9]) | Dose (Rattus norvegicus [10]) | Dose (Rattus norvegicus [11]) | Dose (Rattus norvegicus [12]) | Dose (Rattus norvegicus [13]) | Dose (Rattus norvegicus [14]) | Dose (Rattus norvegicus [15]) | Dose (Rattus norvegicus [16]) | Dose (Rattus norvegicus [17]) | Dose (Rattus norvegicus [18]) | Dose (Rattus norvegicus [19]) | Ratio (Rattus norvegicus [20]) | further results
1 | COc1cc(CC(C)NO)c(OC)cc1I (stereo not given) | 0.16% | 1.2% | 0.63% | 0.24% | 0.3% | 2.1% | 1.2% | 6.6% | 0.72% | 3.3% | 0.19% | 1.2% | 0.69% | 0.8% | 2.5% | 1.4% | 8.6% | 1.5% | 2% | 3.9 | Ratio (Rattus norvegicus [21]): 1.9; Ratio (Rattus norvegicus [22]): 7.5; Ratio (Rattus norvegicus [23]): 4.5; Ratio (Rattus norvegicus [24]): 21; Ratio (Rattus norvegicus [25]): 3.6; Ratio (Rattus norvegicus [26]): 3.6; Ratio (Rattus norvegicus [27]): 6.8; Ratio (Rattus norvegicus [28]): 9.5; Ratio (Rattus norvegicus [29]): 12; Dose (Rattus norvegicus [30]): 0.66%
2 | CCCCCCCCCCCCNC(C)Cc1cc(OC)c(I)cc1OC (stereo not given) | 0.16% | 0.046% | 0.022% | 0.27% | 0.19% | 0.69% | 0.22% | 7.9% | 0.53% | 1.3% | 0.48% | 0.084% | 0.047% | 1% | 1.8% | 0.58% | 17% | 1.2% | 6.1% | 0.14 | Ratio (Rattus norvegicus [21]): 1.2; Ratio (Rattus norvegicus [22]): 1.4; Ratio (Rattus norvegicus [23]): 3.3; Ratio (Rattus norvegicus [24]): 8.1; Ratio (Rattus norvegicus [25]): 0.1; Ratio (Rattus norvegicus [26]): 1.2; Ratio (Rattus norvegicus [27]): 1.2; Ratio (Rattus norvegicus [28]): 2.5; Ratio (Rattus norvegicus [29]): 13; Dose (Rattus norvegicus [30]): 0.6%
